Results from PMC11995693 (Journal of medicinal chemistry, 2025).
“Also recorded” adds a separate entry of the source. Like-named read-outs stand apart in the source and are kept apart here.

Columns and labels:
[1] = tested on: NHEKs; assay: Screening of TLR3 and IL-6 mRNA expression in NHEKs; format: cell-based, human
[2] = tested on: C57BL/6 mice; conditions: cited from earlier work; for hair growth: topical application
[3] = PAMPA-GIT permeability; format: in vitro ADME
Outline: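 Stirred PAMPA sandwich with the acceptor-side filter coated in GIT-0 lipid. Donor held test or reference compound at 10 μM in pH 7.4 buffer with 0.2% DMSO, against pH 7.4 sink buffer. Incubated 4 h at room temperature. Donor and acceptor were sampled and quantified by LC-MS/MS. Effective permeability (Pe, cm/s) was calculated from filter area × 70% porosity, phase volumes, incubation and steady-state time, and donor concentrations, with membrane retention factor.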

[4] = Oral pharmacokinetics in mice; format: in vivo, C57BL6 mice; conditions: 100 mg/kg equivalent
[5] = tested on: Poly(I:C) + IFNγ stimulated NHEK cells; assay: Poly; format: cell-based, human; conditions: for inhibition of IFNγ-inducible chemokines (CXCL9, CXCL10, CXCL11): 30–100 μM
Outline: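 Primary human epidermal keratinocytes were seeded and incubated overnight at 37 °C. They were stimulated with Poly(I:C) (50 μg/mL) plus IFNγ (5 ng/mL), with or without test compound at 1, 10, 30 or 100 μM, for 8 h. RNA was isolated, and TaqMan RT-PCR gave fold changes in IL-6, IFNβ, IL-1β, CXCL9, CXCL10 and CXCL11 expression.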

[6] = Chemical stability in pH buffers; format: physicochemical
[7] = Preliminary toxicity profile of P13, systemic administration; format: in vivo; conditions: two doses, systemic administration (Figure S2, Table S1)

SMILES: C=C(CC(=O)OC)C(=O)O [Compound 4-MI, 4-methyl itaconate]
- effect on TLR3 and IL-6 mRNA / cytokine production, in words ([1]; Figure S1): neither 4-MI nor 1A affected the mRNA expression; also recorded: failed to inhibit cytokine production
- efficacy in vivo in the alopecia areata model ([2]; compared at equimolar doses): ineffective
- permeability in PAMPA, in words [3]: poor permeability

SMILES: C=C(CC(=O)OCOC(=O)OC(C)C)C(=O)OCOC(=O)OC(C)C [Compound P2, Bis(((isopropoxycarbonyl)oxy)methyl) 2-Methylenesuccinate]
- intact prodrug in plasma [4]: not detectable
- inhibition of mRNA expression of TLR3 and IL-6 ([1]; Figure S1): > 90%
- inhibition of IFNβ, in words ([5]; 1–100 μM, 8 h): dose dependent inhibition
- inhibition of IL-6, in words ([5]; 1–100 μM, 8 h): significant, dose-dependent inhibition
- inhibition of IFNγ-inducible chemokines (CXCL9, CXCL10, CXCL11) ([5]; 8 h): over 50%

SMILES: C=C(CC(=O)OCOC(=O)C(C)(C)C)C(=O)O [Compound P4, 2-Methylene-4-oxo-4-((pivaloyloxy)methoxy)butanoic Acid]
- chemical stability at pH 7.4, in words [6]: complete instability

SMILES: C=C(CC(=O)OCOC(=O)OC(C)C)C(=O)O [Compound P5, 4-(((Isopropoxycarbonyl)oxy)methoxy)-2-methylene-4-oxobutanoic Acid]
- chemical stability at pH 7.4, in words [6]: complete instability

SMILES: C=C(CC(=O)OCc1oc(=O)oc1C)C(=O)O [Compound P6, 4-((5-Methyl-2-oxo-1,3-dioxol-4-yl)methoxy)-2-methylene-4-oxobutanoic Acid]
- chemical stability at pH 7.4, in words [6]: complete instability

SMILES: C=C(CC(=O)OCCCOCCCCCCCCCCCCCCCC)C(=O)O [Compound P7, 4-(3-(Hexadecyloxy)-propoxy)-2-methylene-4-oxobutanoic Acid]
- permeation index (Pe) [3]: 3.21 ×10⁻⁶ cm/s

SMILES: C=C(CC(=O)OCOC(=O)OC(C)C)C(=O)OC [Compound P9, 4-(((Isopropoxycarbonyl)oxy)methyl) 1-Methyl 2-Methylenesuccinate]
- effect on IL-1β, in words ([5]; 100 μM): showed effects at 100 μM

SMILES: C=C(CC(=O)OC)C(=O)OCOC(=O)OC(C)C [Compound P13, 1-(((Isopropoxycarbonyl)oxy)methyl) 4-Methyl 2-Methylenesuccinate]
- intact prodrug in plasma [4]: undetectable
- inhibition of mRNA expression of TLR3 and IL-6 ([1]; Figure S1): > 90%
- hematological changes and weight loss [7]: No hematological changes or weight loss
- skin concentrations ([2]; topical administration): considerable skin concentrations
- hair growth [2]: significantly promoted hair growth
- hair growth ([2]; listed as SCD-153): significant increase in hair growth
- inhibition of IL-6, in words ([5]; 1–100 μM, 8 h): significant, dose-dependent inhibition
- inhibition of IFNγ-inducible chemokines (CXCL9, CXCL10, CXCL11) ([5]; 8 h): over 50%

SMILES: C=C(CC(=O)O)C(=O)O [IA, Itaconic acid]
- effect on TLR3 and IL-6 mRNA / cytokine production, in words ([1]; Figure S1): failed to inhibit cytokine production
- effect on TLR3 and IL-6 mRNA / cytokine production, in words ([1]; Figure S1, listed as 1A): neither 4-MI nor 1A affected the mRNA expression
- permeability in PAMPA, in words [3]: poor permeability
